Laboratory results published in ChEMBL document CHEMBL1124416, “5-(1-piperazinyl)-1H-1,2,4-triazol-3-amines as antihypertensive agents” (1989).

Tests used:
Rattus norvegicus [1] = test: The antihypertensive activity was assessed by measuring the heart rate in rats when administered at 50 mg/kg; assay type: functional
Procedure, shortened: (§1)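 16-week-old male SH rats (Okamoto) were dosed by oral gavage in 3% starch in normal saline (2 mL/kg), plus an oral saline load of 25 mL/kg. They were redosed at 24 h without the saline load. MABP and HR were taken by direct femoral arterial puncture under local anesthesia 4 h after the second dose. HR was rounded to 10 bpm.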

Rattus norvegicus [2] = species on record: Rattus norvegicus; assay type: functional, Artery; conditions: dose 100 mg/kg; route oral
Rattus norvegicus [3] = test: Effect on the cardiovascular response to ACH challenge was measured in conscious spontaneously hypertensive rats administered perorally at 1 mL/100g; assay type: functional, Heart
Rattus norvegicus [4] = test: Effect on the cardiovascular response to epinephrine (1ug/kg, iv) challenge was measured in conscious spontaneously hypertensive rats administered perorally at 50 mg/kg; assay type: functional, Heart; conditions: route oral
Procedure, shortened: (§2)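 Male Okamoto-Aoki SHR, about 350 g, conscious, held supine with elastic tape; tail base locally anesthetized with 2% procaine sc. Control responses were recorded first. Vehicle (10 mL/kg) or compound was then given orally, and challenges were repeated 1 h later. Challenges were a 75° tilt for 30 s and iv agonists (epinephrine 1 or 2 μg/kg). Read-out was change in MABP (mmHg); paired Student's t test.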

Rattus norvegicus [5] = test: Effect on the cardiovascular response to epinephrine (1ug/kg, iv) challenge was measured in conscious spontaneously hypertensive rats administered perorally at 1 mL/100g; assay type: functional, Heart; procedure, shortened: as §2
Rattus norvegicus [6] = test: The antihypertensive activity was assessed by measuring the heart rate in rats when administered at 25 mg/kg; assay type: functional; procedure, shortened: as §1
Rattus norvegicus [7] = test: Effect on the cardiovascular response to DMPP challenge was measured in conscious spontaneously hypertensive rats administered perorally at 50 mg/kg; assay type: functional, Heart; conditions: route oral
Rattus norvegicus [8] = test: The antihypertensive activity was assessed by measuring the mean arterial blood pressure in rats when administered at 25 mg/kg; assay type: functional; procedure, shortened: as §1
Rattus norvegicus [9] = test: Effect on the cardiovascular response to DMPP challenge was measured in conscious spontaneously hypertensive administered perorally rats at 1 mL/100g; assay type: functional, Heart
Rattus norvegicus [10] = test: Effect on the cardiovascular response to norepinephrine challenge was measured in conscious spontaneously hypertensive rats administered perorally at 1 mL/100g; assay type: functional, Heart
Rattus norvegicus [11] = test: Effect on the cardiovascular response to angiotensin II challenge was measured in conscious spontaneously hypertensive rats administered perorally at 1 mL/100g; assay type: functional, Heart
Rattus norvegicus [12] = test: Effect on the cardiovascular response to angiotensin II challenge was measured in conscious spontaneously hypertensive rats administered perorally at 50 mg/kg; assay type: functional, Heart; conditions: route oral
Rattus norvegicus [13] = test: Effect on the cardiovascular response to norepinephrine challenge was measured in conscious spontaneously hypertensive rats administered perorally at 8 mL/100 g; assay type: functional, Heart
Rattus norvegicus [14] = test: Effect on the cardiovascular response to ACH challenge was measured in conscious spontaneously hypertensive rats administered perorally at 8 mL/100 g; assay type: functional, Heart
Rattus norvegicus [15] = test: Effect on the cardiovascular response to isoproterenol challenge was measured in conscious spontaneously hypertensive rats administered perorally at 1 mL/100g; assay type: functional, Heart
Rattus norvegicus [16] = test: Effect on the cardiovascular response to tyramine challenge was measured in conscious spontaneously hypertensive rats administered perorally at 50 mg/kg; assay type: functional, Heart; conditions: route oral
Rattus norvegicus [17] = test: Effect on the cardiovascular response to ACH challenge was measured in conscious spontaneously hypertensive rats administered perorally at 50 mg/kg; assay type: functional, Heart; conditions: route oral
Rattus norvegicus [18] = test: Effect on the cardiovascular response to norepinephrine challenge was measured in conscious spontaneously hypertensive rats administered perorally at 50 mg/kg; assay type: functional, Heart; conditions: route oral
Rattus norvegicus [19] = test: Effect on the cardiovascular response to tyramine challenge was measured in conscious spontaneously hypertensive rats administered perorally at 8 mL/100 g; assay type: functional, Heart
Rattus norvegicus [20] = test: Effect on the cardiovascular response to epinephrine (2ug/kg, iv) challenge was measured in conscious spontaneously hypertensive rats administered perorally at 1 mL/100g; assay type: functional, Heart; procedure, shortened: as §2
Rattus norvegicus [21] = test: Effect on the cardiovascular response to isoproterenol challenge was measured in conscious spontaneously hypertensive rats administered perorally at 8 mL/100 g; assay type: functional, Heart
Rattus norvegicus [22] = test: Effect on the cardiovascular response to tilt challenge was measured in conscious spontaneously hypertensive rats administered perorally at 50 mg/kg; assay type: functional, Heart; conditions: route oral; procedure, shortened: as §2
Rattus norvegicus [23] = test: The antihypertensive activity was assessed by measuring the mean arterial blood pressure in rats when administered at 50 mg/kg; assay type: functional; procedure, shortened: as §1
Rattus norvegicus [24] = test: Effect on the […] was measured in conscious spontaneously hypertensive rat administered perorally at 1 mL/100g; assay type: functional, Heart
Rattus norvegicus [25] = test: Effect on the cardiovascular response to isoproterenol challenge was measured in conscious spontaneously hypertensive rats administered perorally at 50 mg/kg; assay type: functional, Heart; conditions: route oral
Rattus norvegicus [26] = test: Effect on the cardiovascular response to tilt challenge was measured in conscious spontaneously hypertensive rats administered perorally at 1 mL/100g; assay type: functional, Heart; procedure, shortened: as §2
Rattus norvegicus [27] = test: Effect on the cardiovascular response to epinephrine (2ug/kg, iv) challenge was measured in conscious spontaneously hypertensive rats administered perorally at 50 mg/kg; assay type: functional, Heart; conditions: route oral; procedure, shortened: as §2
Rattus norvegicus [28] = test: Assessment of antihypertensive activity at 100 mg/kg administered perorally by measuring the heart rate in rats; assay type: functional; conditions: route oral
Rattus norvegicus [29] = test: Effect on the cardiovascular response to angiotensin II challenge was measured in conscious spontaneously hypertensive rats administered perorally at 8 mL/100 g; assay type: functional, Heart

Which results are given for Nc1n[nH]c(N2CCN(Cc3cccc(Cl)c3)CC2)n1?
HR (Rattus norvegicus [1]): 440 beats min-1; MABP (Rattus norvegicus [2]): 89 mmHg; MABP (Rattus norvegicus [3]): -54.5 delta mmHg; MABP (Rattus norvegicus [4]): 29 delta mmHg; MABP (Rattus norvegicus [5]): 28.8 delta mmHg; HR (Rattus norvegicus [6]): 440 beats min-1; MABP (Rattus norvegicus [7]): 30.3 delta mmHg; MABP (Rattus norvegicus [8]): 132 mmHg; MABP (Rattus norvegicus [9]): 52.5 delta mmHg; MABP (Rattus norvegicus [10]): 45.8 delta mmHg; MABP (Rattus norvegicus [11]): 49 delta mmHg; MABP (Rattus norvegicus [12]): 70.2 delta mmHg; MABP (Rattus norvegicus [13]): 47.8 delta mmHg; MABP (Rattus norvegicus [14]): -68.5 delta mmHg; MABP (Rattus norvegicus [15]): -38.5 delta mmHg; MABP (Rattus norvegicus [16]): 34.8 delta mmHg; MABP (Rattus norvegicus [17]): -47 delta mmHg; MABP (Rattus norvegicus [18]): 63 delta mmHg; MABP (Rattus norvegicus [19]): 35.3 delta mmHg; MABP (Rattus norvegicus [20]): 37.3 delta mmHg; MABP (Rattus norvegicus [21]): -49.8 delta mmHg; MABP (Rattus norvegicus [22]): 9.3 delta mmHg; MABP (Rattus norvegicus [23]): 113 mmHg; MABP (Rattus norvegicus [24]): 34.5 delta mmHg; MABP (Rattus norvegicus [25]): -46.7 delta mmHg; MABP (Rattus norvegicus [26]): 17.3 delta mmHg; MABP (Rattus norvegicus [27]): 50.7 delta mmHg; HR (Rattus norvegicus [28]): 300 beats min-1; MABP (Rattus norvegicus [29]): 55 delta mmHg
